We go through 17 compounds from ChEMBL document CHEMBL2203022, “Design, synthesis and antimicrobial evaluation of novel 1-benzyl 2-butyl-4-chloroimidazole embodied 4-azafluorenones via molecular hybridization approach” (2012).

Type in all cases: functional
One assay relates to Klebsiella pneumoniae. The assay is described as follows: Antibacterial activity against Klebsiella pneumoniae MTCC 618 at 10 ug per disk after 24 hrs by disc diffusion method. Conditions: for zone of inhibition at 10 µg/disc: MTCC 618, 24 h, read-out: DIZ. The method, boiled down:
(§1)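 Standard 0.5 McFarland inoculum spread evenly over nutrient agar plates with a sterile L-shaped glass spreader. Plates incubated 24 h at 37 °C. Gentamicin as reference standard. Read-out: zone of inhibition in mm, measured in triplicate and compared with control and standard.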
For orientation: A growth-free zone around the sample is the usual read-out of agar diffusion tests.

The test system of another assay is Staphylococcus aureus. The assay is described as follows: Antibacterial activity against Staphylococcus aureus MTCC 1430 at 10 ug per disk after 24 hrs by disc diffusion method. Conditions: MTCC 1430, 24 h, read-out: DIZ. The method, boiled down: as §1
The next assay concerns Pseudomonas aeruginosa. The assay is described as follows: Antibacterial activity against Pseudomonas aeruginosa MTCC 2453 at 10 ug per disk after 24 hrs by disc diffusion method. Conditions: MTCC 2453, 24 h, read-out: DIZ. The method, boiled down:
as §1

Another assay has as its system Bacillus subtilis. Briefly: Antibacterial activity against Bacillus subtilis MTCC 121 at 10 ug per disk after 24 hrs by disc diffusion method. Conditions: for zone of inhibition at 10 µg/disc: MTCC 121, 24 h, read-out: DIZ. The method, boiled down: as §1
The test system of the next assay is Candida albicans. The assay is described as follows: Antifungal activity against Candida albicans MTCC 7253 at 10 ug per disk after 2 to 3 days by disc diffusion method. Conditions: read-out: DIZ. The method, boiled down: (§2)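 Fungal inoculum: a loopful of each strain suspended in saline, spread evenly on yeast extract potato dextrose agar with a sterile glass spreader. Sterile 5 mm discs loaded with test compound in DMSO placed on the agar. Plates incubated 2–3 days at room temperature. Nystatin as reference standard. Zones of inhibition measured and compared with control and standard.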

The test system of a further assay is Escherichia coli. Briefly: Antibacterial activity against Escherichia coli MTCC 1573 at 10 ug per disk after 24 hrs by disc diffusion method. Conditions: MTCC 1573, 24 h, read-out: DIZ. The method, boiled down:
as §1

Another assay concerns Aspergillus flavus. Briefly: Antifungal activity against Aspergillus flavus MTCC 8188 at 10 ug per disk after 2 to 3 days by disc diffusion method. Conditions: for zone of inhibition at 10 µg/disc: read-out: DIZ. The gist of the method: as §2

For the compound `CCCCc1nc(Cl)c(-c2cc(-c3cccs3)nc3c2C(=O)c2ccccc2-3)n1Cc1ccccc1`, the zone of inhibition at 10 µg/disc in the assay with Klebsiella pneumoniae amounted to 10 mm; in the assay on Staphylococcus aureus, 10 mm; in the assay on Pseudomonas aeruginosa it was 11 mm; in the assay with Bacillus subtilis, 10 mm; with Candida albicans, 10 mm; in the assay on Escherichia coli, 9 mm. Moreover, in the assay on Aspergillus flavus, the zone of inhibition at 10 µg/disc was 5 mm.
For the compound `CCCCc1nc(Cl)c(-c2cc(-c3cccc4ccccc34)nc3c2C(=O)c2ccccc2-3)n1Cc1ccccc1`, the zone of inhibition at 10 µg/disc was found to be 12 mm with Klebsiella pneumoniae; 12 mm with Staphylococcus aureus; 6 mm with Pseudomonas aeruginosa; 10 mm in the assay on Bacillus subtilis; 12 mm in the assay with Candida albicans; 9 mm in the assay on Escherichia coli. In addition, the zone of inhibition at 10 µg/disc in the assay with Aspergillus flavus was 5 mm.
Regarding `CCCCc1nc(Cl)c(-c2cc(-c3ccc(Br)s3)nc3c2C(=O)c2ccccc2-3)n1Cc1ccccc1`, the zone of inhibition at 10 µg/disc with Klebsiella pneumoniae was found to be 12 mm; in the assay on Staphylococcus aureus it was 12 mm; with Pseudomonas aeruginosa, 13 mm; in the assay on Bacillus subtilis it was 9 mm; with Candida albicans it was 9 mm; with Escherichia coli, 8 mm. Besides, the zone of inhibition at 10 µg/disc in the assay on Aspergillus flavus turned out to be 7 mm.
Take `CCCCc1nc(Cl)c(-c2cc(-c3ccco3)nc3c2C(=O)c2ccccc2-3)n1Cc1ccccc1`: the zone of inhibition at 10 µg/disc in the assay with Klebsiella pneumoniae was determined as 15 mm; with Staphylococcus aureus, 15 mm; in the assay with Pseudomonas aeruginosa it was 14 mm; in the assay with Bacillus subtilis, 8 mm; in the assay on Candida albicans, 13 mm; with Escherichia coli, 8 mm. For the same compound, the zone of inhibition at 10 µg/disc with Aspergillus flavus was 10 mm.
GENTAMICIN: the results for the inhibition zone (IZ) in the assay on Klebsiella pneumoniae and in the assay with Bacillus subtilis were 19 mm and 14 mm, respectively.
Turning to `CCCCc1nc(Cl)c(-c2cc(-c3ccc4oc5ccccc5c4c3)nc3c2C(=O)c2ccccc2-3)n1Cc1ccccc1`, the zone of inhibition at 10 µg/disc amounted to 13 mm in the assay on Klebsiella pneumoniae; 11 mm with Staphylococcus aureus; 13 mm with Pseudomonas aeruginosa; 9 mm with Bacillus subtilis; 10 mm in the assay with Candida albicans; 9 mm in the assay with Escherichia coli. Besides, the zone of inhibition at 10 µg/disc with Aspergillus flavus turned out to be 7 mm.
Consider `CCCCc1nc(Cl)c(-c2cc(-c3cccc(Br)n3)nc3c2C(=O)c2ccccc2-3)n1Cc1ccccc1`, for which the zone of inhibition at 10 µg/disc in the assay with Klebsiella pneumoniae came out at 9 mm; with Staphylococcus aureus it was 12 mm; in the assay on Pseudomonas aeruginosa, 12 mm; in the assay on Bacillus subtilis it was 8 mm; in the assay with Candida albicans it was 11 mm; with Escherichia coli, 9 mm. For the same compound, the zone of inhibition at 10 µg/disc in the assay on Aspergillus flavus is 9 mm.
Take `CCCCc1nc(Cl)c(-c2cc(-c3ccc(C)cc3)nc3c2C(=O)c2ccccc2-3)n1Cc1ccccc1`: the zone of inhibition at 10 µg/disc came to 11 mm with Klebsiella pneumoniae; 10 mm in the assay with Staphylococcus aureus; 8 mm in the assay on Pseudomonas aeruginosa; 8 mm with Bacillus subtilis; 10 mm in the assay on Candida albicans; 9 mm in the assay with Escherichia coli. In addition, in the assay on Aspergillus flavus, the zone of inhibition at 10 µg/disc is 7 mm.
On to `CCCCc1nc(Cl)c(-c2cc(-c3ccc(OC)cc3)nc3c2C(=O)c2ccccc2-3)n1Cc1ccccc1`, for which the zone of inhibition at 10 µg/disc in the assay on Klebsiella pneumoniae was 11 mm; in the assay with Staphylococcus aureus, 10 mm; with Pseudomonas aeruginosa, 9 mm; in the assay on Bacillus subtilis, 9 mm; with Candida albicans, 12 mm; in the assay with Escherichia coli it was 8 mm. The zone of inhibition at 10 µg/disc in the assay with Aspergillus flavus was 6 mm.
Turning to `CCCCc1nc(Cl)c(-c2cc(-c3cn(S(=O)(=O)c4ccc(C)cc4)c4ccccc34)nc3c2C(=O)c2ccccc2-3)n1Cc1ccccc1`, the zone of inhibition at 10 µg/disc in the assay with Klebsiella pneumoniae turned out to be 12 mm; in the assay with Staphylococcus aureus it was 10 mm; with Pseudomonas aeruginosa, 7 mm; in the assay on Bacillus subtilis, 7 mm; in the assay on Candida albicans it was 13 mm; with Escherichia coli it was 8 mm. The zone of inhibition at 10 µg/disc in the assay on Aspergillus flavus is 11 mm.
Consider `CCCCc1nc(Cl)c(-c2cc(-c3cc(OC)c(OC)c(OC)c3)nc3c2C(=O)c2ccccc2-3)n1Cc1ccccc1`, for which the zone of inhibition at 10 µg/disc in the assay with Klebsiella pneumoniae was found to be 11 mm; in the assay on Staphylococcus aureus, 12 mm; in the assay on Pseudomonas aeruginosa, 7 mm; in the assay with Bacillus subtilis it was 9 mm; in the assay with Candida albicans, 10 mm; with Escherichia coli it was 9 mm. In the assay with Aspergillus flavus, the zone of inhibition at 10 µg/disc was 6 mm.
`CCCCc1nc(Cl)c(-c2cc(-c3ccc4ccccc4c3)nc3c2C(=O)c2ccccc2-3)n1Cc1ccccc1`: the zone of inhibition at 10 µg/disc with Klebsiella pneumoniae was found to be 12 mm; in the assay on Staphylococcus aureus it was 12 mm; in the assay with Pseudomonas aeruginosa it was 13 mm; in the assay on Bacillus subtilis, 9 mm; in the assay with Candida albicans it was 10 mm; with Escherichia coli, 8 mm. Further, the zone of inhibition at 10 µg/disc in the assay with Aspergillus flavus came out at 6 mm.
`CCCCc1nc(Cl)c(-c2cc(-c3ccc4sc5ccccc5c4c3)nc3c2C(=O)c2ccccc2-3)n1Cc1ccccc1`: the zone of inhibition at 10 µg/disc turned out to be 11 mm with Klebsiella pneumoniae; 12 mm in the assay on Staphylococcus aureus; 7 mm in the assay with Pseudomonas aeruginosa; 9 mm with Bacillus subtilis; 14 mm with Candida albicans; 8 mm with Escherichia coli. In addition, in the assay with Aspergillus flavus, the zone of inhibition at 10 µg/disc is 10 mm.
The compound NYSTATIN registered an inhibition zone (IZ) with Aspergillus flavus of 9 mm.
As for `CCCCc1nc(Cl)c(-c2cc(-c3ccccc3)nc3c2C(=O)c2ccccc2-3)n1Cc1ccccc1`, the zone of inhibition at 10 µg/disc in the assay with Klebsiella pneumoniae turned out to be 11 mm; with Staphylococcus aureus, 12 mm; in the assay on Pseudomonas aeruginosa, 10 mm; with Bacillus subtilis it was 8 mm; in the assay with Candida albicans it was 10 mm; in the assay with Escherichia coli it was 9 mm. Also, in the assay with Aspergillus flavus, the zone of inhibition at 10 µg/disc came to 8 mm.
On to `CCCCc1nc(Cl)c(-c2cc(-c3ccc([N+](=O)[O-])cc3)nc3c2C(=O)c2ccccc2-3)n1Cc1ccccc1`, for which the zone of inhibition at 10 µg/disc is 10 mm with Klebsiella pneumoniae; 10 mm with Staphylococcus aureus; 10 mm with Pseudomonas aeruginosa; 10 mm in the assay with Bacillus subtilis; 11 mm with Candida albicans; 8 mm with Escherichia coli. Moreover, the zone of inhibition at 10 µg/disc with Aspergillus flavus was found to be 6 mm.
In the case of `CCCCc1nc(Cl)c(-c2cc(-c3ccc(Br)cc3)nc3c2C(=O)c2ccccc2-3)n1Cc1ccccc1`, the zone of inhibition at 10 µg/disc in the assay on Klebsiella pneumoniae was found to be 12 mm; in the assay with Staphylococcus aureus it was 12 mm; in the assay with Pseudomonas aeruginosa, 6 mm; in the assay with Bacillus subtilis, 9 mm; in the assay on Candida albicans it was 10 mm; in the assay with Escherichia coli, 9 mm. The zone of inhibition at 10 µg/disc with Aspergillus flavus worked out at 7 mm.
